Test [1] has as its system Bos taurus. The experiment in a line: anthelmintic activity as the eggs per gram of faeces in sheep infected with 5000 Haemonchus contortus L3 larvae at 0.1 mg/kg. The format is functional, Ovis aries, Feces. The essentials: (§1)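 Merino or Schwarzkopf sheep (25–35 kg) infected with 5000 H. contortus L3, dosed after the pre-patency period, orally in gelatine capsules or intravenously. Faecal egg counts by Wetzel-modified McMaster method, per gram of fresh faeces, at regular intervals before and after treatment. Activity as eggs per gram and percent reduction versus pretreatment. Untreated controls sampled at matching times.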

The test system of test [2] is Bos taurus. The experiment in a line: anthelmintic activity as the percent reduction in faecal egg count in sheep infected with 5000 Haemonchus contortus L3 larvae at 0.1 mg/kg. The format is functional, Ovis aries, Feces. An outline of the steps: as §1
Test [3] concerns Haemonchus contortus. The experiment in a line: anthelmintic activity as the percent reduction in faecal egg count in sheep infected with 5000 Haemonchus contortus L3 larvae at 0.01 mg/kg.
Test [4] concerns Haemonchus contortus. The experiment in a line: anthelmintic activity as the eggs per gram of faeces in sheep infected with 5000 Haemonchus contortus L3 larvae at 0.01 mg/kg.

The results in this text go back to ChEMBL document CHEMBL1138733, “Chimeric cyclodepsipeptides as mimetics for the anthelmintic PF1022A” (2004).

For the compound `CC(C)C[C@H]1C(=O)O[C@H](Cc2ccccc2)C(=O)N(C)[C@@H](CC(C)C)C(=O)O[C@H](C)C(=O)N(C)[C@@H](CC(C)C)C(=O)O[C@H](Cc2ccccc2)C(=O)N(C)[C@@H](CC(C)C)C(=O)O[C@H](C)C(=O)N1C`, the Activity in test [1] was 0 eggs/g; in test [4] it was 573 eggs/g. Moreover, the Reduction in test [2] turned out to be 100%; in test [3], 43%.

As to `CC(C)C[C@H]1C(=O)N[C@H]2CCC3SC[C@@H](C(=O)O[C@H](C)C(=O)N(C)[C@@H](CC(C)C)C(=O)O[C@H](Cc4ccccc4)C(=O)N(C)[C@@H](CC(C)C)C(=O)O[C@H](C)C(=O)N1C)N3C2=O` (stereo partly drawn), the Reduction in test [3] is on record as 95%. In test [4], this compound returned an Activity of 83 eggs/g.

Compound `CC(C)C[C@H]1C(=O)O[C@H](Cc2ccccc2)C(=O)N(C)[C@@H](CC(C)C)C(=O)O[C@H](C)C(=O)N(C)[C@@H](CC(C)C)C(=O)N2CCC[C@@H]2C(=O)N2CCC[C@H]2C(=O)O[C@H](C)C(=O)N1C` gave a Reduction in test [3] of 98%. The Activity in test [4] is 50 eggs/g.
